Laboratory results: PMC5776616 (Experimental and Therapeutic Medicine, 2017)
Where no end group is shown, it is not given here.

Tests used:
S. mutans UA 159 [1] = test: MIC by broth microdilution, planktonic S. mutans UA159; assay type: cell-based, Streptococcus mutans; conditions: for MICs against the S. mutans strains: range over both S. mutans strains (UA159 and GS-5); for increase of antibacterial activity against S. mutans compared with hLF1-11 alone: planktonic S. mutans, from MICs
In short: (§1)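 Strains were grown anaerobically overnight in BHI at 37°C, diluted 1:20 and grown anaerobically 2.5 h to mid-log phase. Two-fold serial peptide dilutions in BHI were set up in 96-well round-bottom plates, and the final inoculum was 1×10^5 CFU/ml. The MIC was reported as the median of at least three independent experiments.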

[2] = tested on: multi-species biofilm of luc-ldh reporter strain of S. mutans, S. gordonii ATCC-10558 and S. sanguis ATCC-49295; test: Multi-species biofilm; assay type: cell-based; conditions: for growth of S. gordonii and S. sanguis in multi-species biofilm: 5 min after treatment, peptide 128 µg/ml; for relative strength of effect on S. mutans in multi-species biofilm (ranking): order in words: strongest effects, followed by, then, Fig. 2B
In short: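 Mid-log cultures were adjusted to 1×10^7 CFU/ml in BHI with 0.5% sucrose (S. mutans luc-ldh reporter), 0.5% glucose (S. gordonii) or 0.5% mannose (S. sanguis). Wells were spun and grown anaerobically 4 h at 37°C into biofilm. Peptide in PBS was added at a final 128 µg/ml, then replaced with sugar-containing BHI. OD600 was read at 5–120 min, and S. mutans RLU after adding 1 mM D-luciferin. Groups were compared by one-way ANOVA.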

S. gordonii ATCC-10558 = test: MIC by broth microdilution, planktonic S. gordonii; assay type: cell-based, Streptococcus gordonii
In short: as §1

S. sanguis ATCC-49295 = test: MIC by broth microdilution, planktonic S. sanguis; assay type: cell-based, Streptococcus sanguis
In short: as §1

S. mutans UA 159 [3] = test: Differential protein expression; assay type: cell-based, Streptococcus mutans
In short: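 Mid-log S. mutans UA 159 (BHI, anaerobic, 1×10^6 CFU/ml) was exposed to test peptide at 20 µg/ml or an equal volume of sterile water, anaerobically at 37°C for 1 h. Cells were pelleted at 4°C and lysed with lysozyme plus protease inhibitors, on ice with sonication. Protein was cleaned, quantified and CyDye minimal-labelled. Spots were identified by positive-ion reflection MALDI-TOF-MS over m/z 700–4,000.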

[4] = S. mutans UA 159, C11H 20 µg/ml 1 h vs water control, gi|24379038

Sequence	MICs against the S. mutans strains (S. mutans UA 159 [1]; planktonic)	growth of S. gordonii and S. sanguis in multi-species biofilm [2]	increase of antibacterial activity against S. mutans compared with hLF1-11 alone (S. mutans UA 159 [1])	relative strength of effect on S. mutans in multi-species biofilm (ranking) [2]	further results
GRRRRSVQWCA [hLF1-11, reference compound]	37.33 to 48.00 µg/mL	not affected	–	–	–
LSTFFRLFN [C12]	–	not affected	–	–	MIC against S. mutans (S. mutans UA 159 [1]; planktonic): > 256 µg/mL; MIC against S. gordonii (S. gordonii ATCC-10558): > 256 µg/mL; MIC against S. sanguis (S. sanguis ATCC-49295): > 256 µg/mL
LSTFFRLFNGRRRRSVQWCA [C12H]	10.67 to 13.33 µg/mL	not affected	3–4 times	strongest effects	–
LSTFFRLFNRSFTQGRRRRSVQWCA [C14H]	10.67 to 13.33 µg/mL	not affected	3–4 times	–	–
STFFRLFNRSFTQGRRRRSVQWCA [C13H]	10.67 to 13.33 µg/mL	not affected	3–4 times	–	–
TFFRLFNRGRRRRSVQWCA [C8H]	10.67 to 13.33 µg/mL	not affected	3–4 times	then	–
TFFRLFNRSFTGRRRRSVQWCA [C11H]	10.67 to 13.33 µg/mL	not affected	3–4 times	strongest effects	Average ration: Heat shock protein GrpE (HSP-70 cofactor) (master no. 1781) (S. mutans UA 159 [3]; S. mutans UA 159, C11H 20 µg/ml 1 h vs water control, gi|24378605): −4.2; Average ration: NAD synthetase (master no. 1628) (S. mutans UA 159 [3]; S. mutans UA 159, C11H 20 µg/ml 1 h vs water control, gi|24378953): −4.12; Average ration: Putative cell division A protein DivIV (master no. 1355) (S. mutans UA 159 [3]; [4]): −8; Average ration: Putative cell division protein DivIVA (master no. 1327) (S. mutans UA 159 [3]; [4]): −11.09; Average ration: Putative cell division protein DivIVA (master no. 1341) (S. mutans UA 159 [3]; [4]): −5.58; Average ration: Putative 40K cell wall protein precursor (master no. 654) (S. mutans UA 159 [3]; S. mutans UA 159, C11H 20 µg/ml 1 h vs water control, gi|24379086): −4.75; Average ration: Branch ed-chain amino acid aminotransferase (master no. 1241) (S. mutans UA 159 [3]; S. mutans UA 159, C11H 20 µg/ml 1 h vs water control, gi|24379628): −5.4; Average ration: Orotate phosphoribo-syltransferase (master no. 2141) (S. mutans UA 159 [3]; S. mutans UA 159, C11H 20 µg/ml 1 h vs water control, gi|24379645): −4.63; Average ration: Putative dTDP-4-keto-L-rhamnose reductase (master no. 2068) (S. mutans UA 159 [3]; S. mutans UA 159, C11H 20 µg/ml 1 h vs water control, gi|24379857): −5.54; Average ration: Ribosome recycling factor (master no. 2072) (S. mutans UA 159 [3]; S. mutans UA 159, C11H 20 µg/ml 1 h vs water control, gi|24380004): −4.7; Average ration: Hypothetical protein SMU.1716c (master no. 2188) (S. mutans UA 159 [3]; S. mutans UA 159, C11H 20 µg/ml 1 h vs water control, gi|24380090): −6.14; Average ration: Putative trans-2-enoyl-ACP reductase (master no. 1551) (S. mutans UA 159 [3]; S. mutans UA 159, C11H 20 µg/ml 1 h vs water control, gi|24380114): −4.34; Average ration: Hypothetical protein SMU.1760c (master no. 1506) (S. mutans UA 159 [3]; S. mutans UA 159, C11H 20 µg/ml 1 h vs water control, gi|24380128): −5.93; Average ration: Hypothetical protein SMU.1789c (master no. 1576) (S. mutans UA 159 [3]; S. mutans UA 159, C11H 20 µg/ml 1 h vs water control, gi|24380155): −6.04; Average ration: Elongation factor P (master no. 2035) (S. mutans UA 159 [3]; S. mutans UA 159, C11H 20 µg/ml 1 h vs water control, gi|24380208): −4.19; Average ration: Single-strand DNA-binding protein (master no. 2334) (S. mutans UA 159 [3]; S. mutans UA 159, C11H 20 µg/ml 1 h vs water control, gi|24380219): −5.37; Average ration: Inositol-5 monophosphate dehydrogenase (master no. 824) (S. mutans UA 159 [3]; S. mutans UA 159, C11H 20 µg/ml 1 h vs water control, gi|24380485): −12.84; 21 protein spots with a mean change ratio of 1.5 (S. mutans UA 159 [3]; S. mutans UA 159, C11H 20 µg/ml, 1 h): downregulated
